The source made the active and inactive calls. No cut-off for these calls is given here. Non-standard residues stand in square brackets, D forms with d. Residues, ends and D or L forms follow the SMILES beside them.
How the values were obtained:
[1] = Upregulation of thymidylate synthase total protein level in 13-fold cisplatin-resistant human C13 cells at 5 uM after 48 hrs by Western blotting analysis; type: functional, cell-based
2008 [2] = test: Upregulation of thymidylate synthase total protein level in human 2008 cells at 5 uM after 48 hrs by Western blotting analysis; type: functional, cell-based
[3] = molecular target: Thymidylate synthase (Homo sapiens) (UniProt P04818); test: Inhibition of human thymidylate synthase using dUMP as substrate at 75 uM after 1 hr by UV-vis spectrophotometric analysis in presence of mTHF relative to control
Outline: (§1)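 Purified hTS, concentration by UV-vis (ε280 = 89 000 M−1 cm−1), preincubated 1 h with peptide in phosphate buffer pH 6.9 at 25 °C. Reaction in 50 mM TES pH 7.4 with 25 mM MgCl2, 6.5 mM HCHO, 1 mM EDTA, 75 mM βME, 0.6 mM dUMP, 0.15 mM mTHF. A340 followed 3 min. I% versus enzyme-alone control, mean ± SEM, n = 3.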

[4] = Cytotoxicity against 10-fold cisplatin-resistant human A2780C/P cells cell survival at 10 uM after 72 hrs by crystal violet staining-based spectrophotometric analysis relative to control; conditions: A2780cisR, read-out: Survival
A2780 = test: Cytotoxicity against human A2780 cells assessed as cell survival at 10 uM after 72 hrs by crystal violet staining-based spectrophotometric analysis relative to control; conditions: A2780, 72 h, read-out: Survival
[5] = Cytotoxicity against 13-fold cisplatin-resistant human C13 cells cell survival at 10 uM after 72 hrs by crystal violet staining-based spectrophotometric analysis relative to control; conditions: C13, 72 h, read-out: Survival
2008 [6] = test: Cytotoxicity against human 2008 cells assessed as cell survival at 10 uM after 72 hrs by crystal violet staining-based spectrophotometric analysis relative to control; conditions: Homo sapiens, 2008, 72 h, read-out: Survival
[7] = molecular target: Thymidylate synthase (Homo sapiens) (UniProt P04818); test: Inhibition of human thymidylate synthase using dUMP as substrate at 50 uM after 1 hr by UV-vis spectrophotometric analysis in presence of mTHF relative to control; outline: as §1

Thymidylate synthase (Homo sapiens), sequence (P04818 2-313 limits assumed): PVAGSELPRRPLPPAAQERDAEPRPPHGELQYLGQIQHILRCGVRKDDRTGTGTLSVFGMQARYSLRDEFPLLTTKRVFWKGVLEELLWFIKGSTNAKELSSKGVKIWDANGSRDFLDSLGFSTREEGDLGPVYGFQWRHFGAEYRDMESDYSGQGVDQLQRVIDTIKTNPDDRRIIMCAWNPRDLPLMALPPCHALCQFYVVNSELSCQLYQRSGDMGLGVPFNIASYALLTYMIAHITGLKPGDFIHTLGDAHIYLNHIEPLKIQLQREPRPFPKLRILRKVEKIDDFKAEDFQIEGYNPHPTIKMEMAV

O=c1[nH]cc(F)c(=O)[nH]1
Activity [1]: Active | Activity 2008 [2]: Active

CC(C)C[C@H](N)C(=O)N[C@@H](CO)C(=O)N[C@@H](CS)C(=O)N[C@@H](CCC(N)=O)C(=O)O (H-LSCQ-OH)
inhibition [3]: 59%

CC(C)C[C@H](NC(=O)[C@@H](CCC(N)=O)NC(=O)[C@H](CS)NC(=O)[C@H](CO)NC(=O)[C@@H](N)CC(C)C)C(=O)N[C@@H](Cc1ccc(O)cc1)C(=O)N[C@@H](CCC(N)=O)C(=O)N[C@@H](CCCNC(=N)N)C(=O)O (H-LSC[dQ]LYQR-OH)
viability at 10 µM [4]: 25% | viability at 10 µM (A2780): < 50% | viability at 10 µM [5]: 25% | viability at 10 µM 2008 [6]: < 50%

H-CQLYQ-OH
inhibition [3]: 52%

H-LSCQLYAR-OH
inhibition [7]: 60%

H-LSCQLYQ-OH
inhibition [3]: 56%

H-SCQLYQR-OH
inhibition [7]: 54%

Source: ChEMBL document CHEMBL3124918, “Optimization of peptides that target human thymidylate synthase to inhibit ovarian cancer cell growth” (2014)
